Screens deposited in PubChem BioAssay by several laboratories.
Rev-RRE block – HIV Rev-RRE protein-RNA interaction inhibition; P05866; Rev peptide-RRE RNA binding, FRET; inhibition, % at 8 µM; 97,000 compounds, 0.79% hits; AID 704;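 active means inhibition above the screen-wide mean plus 3 SD, cut at about 35% in these data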;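 further: 0% = median DMSO wells and 100% = median Neomycin B control wells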
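Test system: labelled RRE RNA duplex and labelled Rev peptide. Times: 5 min compound–RNA preincubation, then 15 min with peptide, 25 °C. Doses: single-dose 8 µM. Measured by: FRET, excitation 480 nm, emission 540 nm donor and 671 nm acceptor. Measure: % inhibition of FRET ratio versus controls.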
FAK inh – inhibitors of human focal adhesion kinase; AID 727; biochemical FAK kinase activity assay; inhibition, %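 (tested at 7 µM)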; 97,000 compounds, 0.84% hits; Q05397; in the data active means inhibition above about 19%;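 further: 0% = DMSO and 100% = reference compound high control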
PTPN22 inh 2 – inhibitors of human LYP (PTPN22) phosphatase. Q9Y2R2. inhibition, % at 2 µM. recombinant LYP catalytic domain, DiFMUP fluorescence. 96,000 compounds, 0.21% hits. AID 640;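 active means inhibition at 2 µM at or above a set limit, the screen mean plus 3 SD, cut at about 24% in these data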;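 further: 0% = DMSO with enzyme and 100% = enzyme fully blocked by orthovanadate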
Target sequence (Q9Y2R2 whole entry, looked up, the tested form may be a part): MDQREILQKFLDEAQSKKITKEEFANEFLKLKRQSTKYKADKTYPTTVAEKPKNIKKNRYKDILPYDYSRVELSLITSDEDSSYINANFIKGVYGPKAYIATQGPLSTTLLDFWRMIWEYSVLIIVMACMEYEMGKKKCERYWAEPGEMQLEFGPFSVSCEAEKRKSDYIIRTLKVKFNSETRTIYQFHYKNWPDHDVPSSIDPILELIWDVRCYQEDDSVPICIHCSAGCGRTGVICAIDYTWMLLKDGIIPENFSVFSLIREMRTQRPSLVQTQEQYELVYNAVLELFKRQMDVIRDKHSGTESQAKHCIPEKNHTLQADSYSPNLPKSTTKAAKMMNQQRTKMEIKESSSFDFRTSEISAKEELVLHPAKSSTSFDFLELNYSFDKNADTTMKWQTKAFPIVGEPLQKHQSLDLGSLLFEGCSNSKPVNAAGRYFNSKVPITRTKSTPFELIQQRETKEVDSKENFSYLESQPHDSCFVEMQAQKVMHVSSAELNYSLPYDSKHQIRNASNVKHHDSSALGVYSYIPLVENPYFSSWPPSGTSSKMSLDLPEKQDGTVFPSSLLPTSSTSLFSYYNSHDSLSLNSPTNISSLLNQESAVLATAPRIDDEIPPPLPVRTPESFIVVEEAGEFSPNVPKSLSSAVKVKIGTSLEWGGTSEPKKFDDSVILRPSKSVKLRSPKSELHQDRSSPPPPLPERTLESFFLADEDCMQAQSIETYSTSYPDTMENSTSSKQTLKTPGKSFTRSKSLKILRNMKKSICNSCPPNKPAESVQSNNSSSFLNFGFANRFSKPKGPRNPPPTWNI
EphB4 antag – antagonists of human EphB4-ephrin-B2 interaction; P54760; inhibition, % at 7 µM; AID 720; 97,000 compounds, 0.15% hits; EphB4 LBD / TNYL-RAW-Alexa532 peptide, fluorescence polarization;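 active means inhibition above the screen-wide mean inhibition plus 3 SD, cut at about 15% in these data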;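 further: 0% = DMSO wells and 100% = excess unlabeled TNYL-RAW peptide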
PTPN22 act – LYP (human) phosphatase activation. recombinant LYP, DiFMUP fluorescence; 0 = plate median, 100 = signal doubled. activation, % at 2 µM. 96,000 compounds, 0.11% hits. AID 697;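 active means activation at 2 µM above a set limit, the mean plus 5 SD, cut at about 37% in these data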
PTPN22 act conf – LYP (PTPN22) phosphatase activation confirmation; Recombinant LYP, DIFMUP fluorescence; zero set by plate's median compound well; AID 1031; 100 tested, under 10 active; shares compounds with PTPN22 act; activation, % at 2 µM; call rule not given here
The depositor's hits bear a star; . = no result given; [ ] = another dose, or the depositor's remark. Hits are enriched below; roughly 1.9% of the tested compounds scored in any of these assays.

SMILES	Rev-RRE block	FAK inh	PTPN22 inh 2	EphB4 antag	PTPN22 act	PTPN22 act conf
COc1ccc(CNC(=O)C(C)N(Cc2ccco2)C(=O)c2snc(C(N)=O)c2N)cc1 (configuration not stated)	5	11	2	-7	-2	.
Cc1ccc(N2C(=O)CC3(CC4C=CC3C4)C2=O)cc1 (configuration not stated)	3	1	-14	-2	10	.
COc1ccc(-n2cnc3cc(NCc4ccccn4)ccc32)cc1	-1	5	-38	0	42*	-4
O=C(COc1ccc(Br)cc1CO)Nc1ccccc1F	0	5	-45	-8	38*	-2
OCC#CCSc1nnc(-c2ccccc2Br)o1	2	-3	13	-1	-13	.
CCOC(=O)c1cnn(-c2nc(-c3ccc(F)cc3)cs2)c1C(F)(F)F	17	-4	-34	-7	40*	-3
CC(C(=O)NC1CCCC1)N(Cc1ccc2c(c1)OCO2)C(=O)c1snc(C(N)=O)c1N (configuration not stated)	8	5	-44	-4	42*	0
CCC(CO)n1cnnc1-c1ccncc1 (configuration not stated)	1	-4	4	-4	-4	.
COc1ccc(N2CC(C(=O)Nc3ccccc3C(=O)NCc3ccco3)CC2=O)cc1 (configuration not stated)	9	2	-1	8	3	.
CCC(=O)c1ccc(N2CCN(C(=O)Cc3ccccc3)CC2)c(F)c1	6	3	-41	-4	41*	4
CC1(C)CC(=O)C2=C(C1)N(Cc1ccco1)C(=O)C2(O)C(F)(F)F (configuration not stated)	-4	-2	-41	-9	37*	3
CCOCc1nnc(NC(=O)CSCc2ccccc2)s1	2	-4	-41	-6	42*	-1
CCOc1ccc(S(=O)(=O)N(CC(=O)O)c2ccc(C)cc2)cc1	2	-5	-42	0	38*	-12
COc1ccc(C2CC(c3cccs3)=Nc3ccccc3S2)cc1 (configuration not stated)	5	-2	-9	-3	6	.
Cn1c(=O)c2[nH]c(N3CCOCC3)nc2n(-c2ccccc2)c1=O	6	1	10	-1	-12	.
CC(C)CC1C(C#N)=C(N)SC(N)=C1C#N	13	-4	-8	3	6	.
O=C(CCn1cccc1)NCCc1ccc(Cl)cc1	3	-1	-3	2	4	.
Cc1ccccc1C(=O)NC(=S)NCC1CCCO1 (configuration not stated)	-2	-8	-35	3	39*	1
CC(C)CCNC(=O)C1C2C=CC3(CN(Cc4ccccc4Cl)C(=O)C13)O2 (configuration not stated)	7	5	-6	3	4	.
O=C(Nc1ccccc1)N(Cc1ccccc1)CC(O)C(F)(F)F (configuration not stated)	-1	-4	-45	3	50*	9
COc1cc(OC)cc(-c2cc3nc(C)c(CCC(=O)O)c(=O)n3[nH]2)c1	1	-5	-53	-3	49*	-2
O=C(NCc1ccco1)Nc1cccs1	1	1	-42	2	37*	5
COC1(OC)N=C(N)C2(C#N)C(c3cccc(Oc4ccccc4)c3)C12C#N (configuration not stated)	14	0	-7	0	6	.
CCOC(=O)N1CC=C2C(C#N)=C(N)C(C#N)(C#N)[C@H](c3ccccc3OCC)[C@H]2C1	15	2	4	2	-5	.
CCOC(=O)c1c2c(n(C)c1C)C(=O)C(=O)c1ccc(Br)cc1-2	4	40*	7	-2	-7	.
SMILES	Rev-RRE block	FAK inh	PTPN22 inh 2	EphB4 antag	PTPN22 act	PTPN22 act conf
CN(C)S(=O)(=O)N(CC(=O)Nc1ccccc1F)c1ccccc1	-4	1	-38	-2	39*	-4
O=C(Nc1cccc(Cl)c1)Nc1cccc(Cl)c1	5	1	4	-3	-5	.
CCN1C(=O)c2ccc(C(=O)Nc3nccs3)cc2C1=O	10	-1	3	0	-3	.
COc1cc(OC)c(C2N(C)c3ccccc3N2C)cc1OC	3	2	-42	-2	39*	6
COC(=O)c1ccc2c(=O)sc(N3CCC(C(N)=O)CC3)nc2c1	17	2	-40	-1	39*	0
c1nc(N2CCCC2)c2[nH]cnc2n1	0	34*	-3	4	-3	.
CCNC(=S)NNC(=O)c1csc2ccccc12	6	3	12	4	-9	.
Cc1ccc(-c2nc(CCN3C(=O)c4ccccc4C3=O)cs2)cc1	10	0	-44	5	48*	5
COCCNC(=O)c1c(N)n(-c2ccccc2)c2nc3ccccc3nc12	3	4	16	2	-13	.
CCSc1nc2cc(C(=O)OC)ccc2c(=O)n1CC	15	1	-5	7	1	.
O=C(CCCC(=O)N(CC(=O)NC1CCCC1)Cc1ccc(F)cc1)Nc1ccccn1	2	-1	-41	-3	38*	-4
Cc1cc(N2CCOCC2)nc2ccc(NC(=O)CCC(=O)N3CCCCC3)cc12	3	3	-42	1	38*	-1
Cc1ccc(CS(=O)(=O)CCC(=O)NCc2cccs2)cc1	0	-3	-6	-3	4	.
Cc1ccc(OCC(=O)NN=C2c3ccccc3-c3ccccc32)cc1	0	1	16	-9	-14	.
CC(=O)Nc1ccc(S(=O)(=O)N2CCSC2c2ccc(Cl)cc2)cc1 (configuration not stated)	14	0	-40	-1	38*	5
Cc1cc(C)n(-c2nc(N(c3ccccc3)c3ccccc3)nc(-n3nc(C)cc3C)n2)n1	-2	4	15	1	-16	.
CC(C)CNC(=S)NNC(=O)c1csc2ccccc12	-1	4	-43	0	37*	3
CCOC(=O)c1cccc(C(=O)OCC)n1	4	2	7	6	-6	.
CC1CC(C)CN(CC(C)(C)NS(=O)(=O)c2ccccc2)C1 (configuration not stated)	-2	-2	9	-2	-6	.
COc1ccc(NC(C)=O)cc1NC(=O)CCn1c(=O)sc2ccccc21	5	0	-39	1	40*	3
CN(C)CCNc1ncnc2c1sc1nc(N3CCOCC3)c3c(c12)CC(C)(C)SC3	8	3	-54	2	49*	7
CCOC(=O)/C(C#N)=C\C=C1C=CN(C)C=C1	130*[fluorescence artefact?]	1	-8	-12	10	.
